In ChEMBL document CHEMBL1121581, “4-Piperazinyl-10H-thieno[2,3-b][1,5]benzodiazepines as potential neuroleptics” (J Med Chem, 1980):

Legend:
Rattus norvegicus [1] = experiment: Compound was assessed for its ability to produce catalepsy in rats; Dose administered perorally is 25 mg/kg; Group score is 4-7; assay type: functional; details: route oral
How it was run: (§1)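 Groups of eight Lilly Wistar rats (180–190 g) were dosed orally, then checked at 0.5, 1, 1.5, 2, 3, 4 and 5 h. Front paws were placed on a 1.5-cm rod 7 cm above the table, and hold time was recorded up to 20 min. Each rat was scored 0–5 and its maximum scores were summed per group (maximum 40), then graded 0–4.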

Rattus norvegicus [2] = experiment: Compound was assessed for its ability to block a conditioned avoidance response; Dose administered perorally is 50 mg/kg; 51-75%block; assay type: functional; details: route oral
How it was run: (§2)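 Lilly Wistar rats (120–130 g) trained in a shuttle box to cross on a 5-s buzzer, with mild shock if no response within 1 s of buzzer end. Only rats with a high conditioned response were used. Groups of five were dosed orally 1 h 50 min before the session, then habituated 10 min and tested 20 min. Shocks were scored as % of stimuli and graded 0–5.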

Mus musculus = experiment: Hypothermia in mice after peroral administration; assay type: functional
[3] = Lethal dose in mice after perorla administration; assay type: toxicity, organism-based; details: mouse, in vivo, po
Rattus norvegicus [4] = experiment: Compound was assessed for its ability to block a conditioned avoidance response; Dose administered perorally is 10 mg/kg; 31-50%block; assay type: functional; details: route oral; how it was run: as §2
Rattus norvegicus [5] = experiment: Compound was assessed for its ability to produce catalepsy in rats; Dose administered perorally is 12.5 mg/kg; Group score is 8-15; assay type: functional; details: route oral; how it was run: as §1
Rattus norvegicus [6] = experiment: Compound was assessed for its ability to produce catalepsy in rats; Dose administered perorally is 80; Group score is 8-15; assay type: functional
Rattus norvegicus [7] = experiment: Compound was assessed for its ability to block a conditioned avoidance response; Dose administered perorally is 30 mg/kg; 51-75%block; assay type: functional; details: route oral
How it was run: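 Trained Lilly Wistar rats (120–130 g) in a shuttle box, 5-s buzzer with mild shock if no response within 1 s of buzzer end. Only high-responders used; groups of five dosed orally 1 h 50 min before test, 10-min habituation, then 20-min session. Block = shocks as % of stimuli presented, scored 0–5 (3 = 51–75% block).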

Rattus norvegicus [8] = experiment: Compound was assessed for its ability to block a conditioned avoidance response; Dose administered intraperitoneally is 20 mg/kg; 31-50%block; assay type: functional; details: route intraperitoneal
How it was run: (§3)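 Shuttle-box conditioned avoidance in Lilly Wistar rats (120–130 g) pretrained to a 5-s buzzer with mild shock after a 1-s failure to respond. Groups of five had 10-min habituation and a 20-min test. Block was taken as shocks received as % of buzzer presentations and graded 0–5. Maximum dose was half the rotarod-disruption ED₅₀.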

Rattus norvegicus [9] = experiment: Compound was assessed for its ability to produce catalepsy in rats; Dose administered perorally is 50 mg/kg; Group score is 0-3; assay type: functional; details: route oral; how it was run: as §1
Rattus norvegicus [10] = experiment: Compound was assessed for its ability to block a conditioned avoidance response; Dose administered perorally is 8 mg/kg; 76-99%block; assay type: functional; details: route oral; how it was run: as §2
Rattus norvegicus [11] = experiment: Compound was assessed for its ability to produce catalepsy in rats; Dose administered perorally is 8 mg/kg; Group score is 4-7; assay type: functional; details: route oral; how it was run: as §1
Rattus norvegicus [12] = experiment: Compound was assessed for its ability to block a conditioned avoidance response; Dose administered intraperitoneally is 50 mg/kg; 26-30%block; assay type: functional; details: route intraperitoneal; how it was run: as §3
Rattus norvegicus [13] = experiment: Compound was assessed for its ability to block a conditioned avoidance response; Dose administered perorally is 4 mg/kg; 26-30%block; assay type: functional; details: route oral; how it was run: as §2
Rattus norvegicus [14] = experiment: Compound was assessed for its ability to block a conditioned avoidance response; Dose administered intraperitoneally is 50 mg/kg; 31-50%block; assay type: functional; details: route intraperitoneal; how it was run: as §3
Rattus norvegicus [15] = experiment: Compound was assessed for its ability to block a conditioned avoidance response; Dose administered perorally is 30 mg/kg; Complete block of conditioned & unconditioned response; assay type: functional; details: route oral; how it was run: as §2
Rattus norvegicus [16] = experiment: Compound was assessed for its ability to block a conditioned avoidance response; Dose administered intraperitoneally is 40 mg/kg; no significant effect (0-25%block); assay type: functional; details: route intraperitoneal; how it was run: as §3
Rattus norvegicus [17] = experiment: Compound was assessed for its ability to block a conditioned avoidance response; Dose administered intraperitoneally is 40 mg/kg; 26-30%block; assay type: functional; details: route intraperitoneal; how it was run: as §3
Rattus norvegicus [18] = experiment: Compound was assessed for its ability to block a conditioned avoidance response; Dose administered perorally is 40 mg/kg; 26-30%block; assay type: functional; details: route oral; how it was run: as §2
Rattus norvegicus [19] = experiment: Compound was assessed for its ability to produce catalepsy in rats; Dose administered perorally is 25 mg/kg; Group score is 8-15; assay type: functional; details: route oral; how it was run: as §1
Rattus norvegicus [20] = experiment: Compound was assessed for its ability to block a conditioned avoidance response; Dose administered perorally is 25 mg/kg; 26-30%block; assay type: functional; details: route oral, in the assay text read “31-50%block” for “26-30%block”; how it was run: as §2
Rattus norvegicus [21] = experiment: Compound was assessed for its ability to produce catalepsy in rats; Dose administered perorally is 50 mg/kg; Group score is 8-15; assay type: functional; details: route oral; how it was run: as §1
Rattus norvegicus [22] = experiment: Compound was assessed for its ability to produce catalepsy in rats; Dose administered perorally is 10 mg/kg; Group score is 8-15; assay type: functional; details: route oral; how it was run: as §1
Rattus norvegicus [23] = experiment: Compound was assessed for its ability to block a conditioned avoidance response; Dose administered perorally is 10 mg/kg; 76-99%block; assay type: functional; details: route oral; how it was run: as §2
Rattus norvegicus [24] = experiment: Compound was assessed for its ability to block a conditioned avoidance response; Dose administered perorally is 2.5 mg/kg; 31-50%block; assay type: functional; details: route oral; how it was run: as §2
Rattus norvegicus [25] = experiment: Compound was assessed for its ability to produce catalepsy in rats; Dose administered perorally is 2.5 mg/kg; Group score is 31-40; assay type: functional; details: route oral; how it was run: as §1
Rattus norvegicus [26] = experiment: Compound was assessed for its ability to produce catalepsy in rats; Dose administered perorally is 1.25 mg/kg; Group score is 16-30; assay type: functional; details: route oral; how it was run: as §1
Rattus norvegicus [27] = experiment: Compound was assessed for its ability to block a conditioned avoidance response; Dose administered perorally is 1.25 mg/kg; 51-75%block; assay type: functional; details: route oral; how it was run: as §2
Rattus norvegicus [28] = experiment: Compound was assessed for its ability to produce catalepsy in rats; Dose administered perorally is 12 mg/kg; Group score is 8-15; assay type: functional; details: route oral; how it was run: as §1
Rattus norvegicus [29] = experiment: Compound was assessed for its ability to block a conditioned avoidance response; Dose administered perorally is 6 mg/kg; 51-75%block; assay type: functional; details: route oral; how it was run: as §2
Rattus norvegicus [30] = experiment: Compound was assessed for its ability to block a conditioned avoidance response; Dose administered perorally is 20 mg/kg; no significant effect (0-25%block); assay type: functional; details: route oral; how it was run: as §2
Rattus norvegicus [31] = experiment: Compound was assessed for its ability to produce catalepsy in rats; Dose administered subcutaneously is 30 mg/kg; Group score is 4-7; assay type: functional; details: route subcutaneous
Rattus norvegicus [32] = experiment: Compound was assessed for its ability to produce catalepsy in rats; Dose administered perorally is 60 mg/kg; Group score is 8-15; assay type: functional; details: route oral; how it was run: as §1
Rattus norvegicus [33] = experiment: Compound was assessed for its ability to block a conditioned avoidance response; Dose administered intraperitoneally is 20 mg/kg; 26-30%block; assay type: functional; details: route intraperitoneal; how it was run: as §3
Rattus norvegicus [34] = experiment: Compound was assessed for its ability to produce catalepsy in rats; Dose administered perorally is 10 mg/kg; Group score is 4-7; assay type: functional; details: route oral; how it was run: as §1
Rattus norvegicus [35] = experiment: Compound was assessed for its ability to block a conditioned avoidance response; Dose administered perorally is 12.5 mg/kg; 76-99%block; assay type: functional; details: route oral; how it was run: as §2

CSc1ccc2c(c1)N(CCC1CCCCN1C)c1ccccc1S2 (stereo not given) [THIORIDAZINE] showed an Activity (Rattus norvegicus [1]) of 1, an Activity (Rattus norvegicus [2]) of 3 and an EDmin (Mus musculus) of 25 mg/kg. The LD50 [3] was 400 mg/kg.
CCc1cc2c(s1)Nc1ccc(F)cc1N=C2N1CCN(CCCO)CC1 showed an EDmin (Mus musculus) of 25 mg/kg, an Activity (Rattus norvegicus [4]) of 2 and an Activity (Rattus norvegicus [5]) of 2. For the same molecule, the LD50 [3] was 400 mg/kg.
Molecule CN1CCN(C2=Nc3cc(Cl)ccc3Nc3ccccc32)CC1 [CLOZAPINE] has an Activity (Rattus norvegicus [6]) of 2, an EDmin (Mus musculus) of 50 mg/kg and an Activity (Rattus norvegicus [7]) of 3.
In the case of CCc1cc2c(s1)Nc1ccc(F)cc1N=C2NCCN1CCCC1, the Activity (Rattus norvegicus [8]) is reported as 2, the EDmin (Mus musculus) is reported as 200 mg/kg and the Activity (Rattus norvegicus [9]) is reported as 0. The LD50 [3] was over 400 mg/kg.
Molecule Cc1cc2c(s1)Nc1ccc(F)cc1N=C2N1CCN(C)CC1 [FLUMEZAPINE] has an EDmin (Mus musculus) of 3 mg/kg, an Activity (Rattus norvegicus [10]) of 4 and an Activity (Rattus norvegicus [11]) of 1. For the same molecule, the LD50 [3] was 200 mg/kg.
In the case of CCc1cc2c(s1)Nc1ccc(F)cc1N=C2NCCCN(C)C, the Activity (Rattus norvegicus [12]) is reported as 1, the EDmin (Mus musculus) is reported as over 400 mg/kg and the LD50 [3] is reported as over 800 mg/kg.
For CCc1cc2c(s1)Nc1cc(F)ccc1N=C2N1CCN(C)CC1, the Activity (Rattus norvegicus [13]) was 1, the EDmin (Mus musculus) was 12.5 mg/kg and the Activity (Rattus norvegicus [11]) was 1. For the same molecule, the LD50 [3] was 150 mg/kg.
With CCc1cc2c(s1)Nc1ccc(F)cc1N=C2NCCCN1CCN(C)CC1 the Activity (Rattus norvegicus [14]) was 2, the EDmin (Mus musculus) was 200 mg/kg and the LD50 [3] was 400 mg/kg.
Molecule CN1CCN(C2=Nc3cc(F)ccc3Nc3sccc32)CC1 has an EDmin (Mus musculus) of 25 mg/kg, an Activity (Rattus norvegicus [15]) of 5 and an LD50 [3] of over 200 mg/kg.
CCc1cc2c(s1)Nc1ccc(F)cc1N=C2NCCCO showed an EDmin (Mus musculus) of over 200 mg/kg, an Activity (Rattus norvegicus [16]) of 0 and an LD50 [3] of 400 mg/kg.
For CCc1cc2c(s1)Nc1ccc(F)cc1N=C2NCCN(C)C, the EDmin (Mus musculus) was 200 mg/kg, the Activity (Rattus norvegicus [17]) was 1 and the LD50 [3] was 400 mg/kg.
CCc1cc2c(s1)Nc1ccc(F)cc1N=C2N1CCN(Cc2ccccc2)CC1 gave an EDmin (Mus musculus) of 200 mg/kg, an Activity (Rattus norvegicus [18]) of 1 and an Activity (Rattus norvegicus [19]) of 2. It also gave an LD50 [3] of over 400 mg/kg.
Molecule CCc1cc2c(s1)Nc1cc(C)ccc1N=C2N1CCN(C)CC1 has an Activity (Rattus norvegicus [20]) of 2, an EDmin (Mus musculus) of 50 mg/kg and an Activity (Rattus norvegicus [21]) of 2. For the same molecule, the LD50 [3] was 150 mg/kg.
Work on CC(C)c1cc2c(s1)Nc1ccc(F)cc1N=C2N1CCN(C)CC1 yielded an EDmin (Mus musculus) of 6.25 mg/kg, an Activity (Rattus norvegicus [22]) of 2 and an Activity (Rattus norvegicus [23]) of 4. For the same molecule, the LD50 [3] was 50 mg/kg.
In the case of OCCN1CCN(CC/C=C2/c3ccccc3Sc3ccc(C(F)(F)F)cc32)CC1 [Z-FLUPENTIXOL], the Activity (Rattus norvegicus [24]) is reported as 2, the EDmin (Mus musculus) is reported as 3 mg/kg and the Activity (Rattus norvegicus [25]) is reported as 4. The LD50 [3] was 300 mg/kg.
With O=C(CCCN1CCC(O)(c2ccc(Cl)cc2)CC1)c1ccc(F)cc1 [HALOPERIDOL] the Activity (Rattus norvegicus [26]) was 3, the EDmin (Mus musculus) was 3 mg/kg and the Activity (Rattus norvegicus [27]) was 3. It also gave an LD50 [3] of over 100 mg/kg.
CCc1cc2c(s1)Nc1ccc(F)cc1N=C2N1CCN(C)CC1 showed an Activity (Rattus norvegicus [28]) of 2, an EDmin (Mus musculus) of 6.25 mg/kg and an Activity (Rattus norvegicus [29]) of 3. For the same molecule, the LD50 [3] was over 200 mg/kg.
Molecule CC(=O)c1cc2c(s1)Nc1ccc(F)cc1N=C2N1CCN(C)CC1 has an EDmin (Mus musculus) of 12.5 mg/kg, an Activity (Rattus norvegicus [30]) of 0 and an Activity (Rattus norvegicus [21]) of 2. For the same molecule, the LD50 [3] was 200 mg/kg.
In the case of CCc1cc2c(s1)Nc1ccc(F)cc1N=C2N1CCNCC1, the Activity (Rattus norvegicus [31]) is reported as 1, the EDmin (Mus musculus) is reported as 100 mg/kg and the Activity (Rattus norvegicus [32]) is reported as 2. For the same molecule, the Activity (Rattus norvegicus [33]) was 1 and the LD50 [3] was over 800 mg/kg.
CCc1cc2c(s1)Nc1ccc(F)cc1N=C2N1CC[N+](C)([O-])CC1 gave an Activity (Rattus norvegicus [34]) of 1, an Activity (Rattus norvegicus [35]) of 4 and an EDmin (Mus musculus) of 25 mg/kg. For the same molecule, the LD50 [3] was 200 mg/kg.
